Legend:
Prothrombin = Prothrombin (Homo sapiens, UniProt P00734); test: Inhibitory activity against human thrombin
[1] = Partition coefficient (logP); format: physicochemical; conditions: octanol/water
Summary of the method: (§1)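 Octanol/pH 7.4 phosphate buffer standard partition method.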

Serine protease 1 [2] = biological target: T1, Serine protease 1 (Homo sapiens, UniProt P07477); test: Inhibitory activity against human trypsin
[3] = (§2) Number of occlusions was reported; format: ADME
Summary of the method: (§3)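 Rat carotid artery FeCl3-induced thrombosis: inhibitor infused iv at 6 µg/kg/min for 120 min before FeCl3 insult (vehicle saline or 30% propylene glycol/saline); occlusions counted; plasma drug level at end of experiment. 2X APTT = plasma concentration (µM) doubling activated partial thromboplastin time, determined in rat plasma.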

[4] = The plasma clearance in dog.; format: ADME, organism-based, Canis lupus familiaris; conditions: read-out: CI
Summary of the method: (§4)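 Two fasted male beagle dogs (10-12 kg), crossover design. Oral 5 mg/kg as 1% methocel suspension, blood from jugular vein at 0-480 min; iv 1 mg/kg bolus in 20% PEG/saline, blood at 0-480 min. Plasma frozen at -20 °C and assayed by HPLC.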

Rattus norvegicus [5] = test: AUC (Area under curve) was determined after peroral administration at a dose 10 mg/kg in rat.; format: ADME, organism-based, Plasma; parameters: dose 10 mg/kg, route oral; conditions: in vivo, po
[6] = (§5) log P values were determined by the standard partition method using octanol/pH 7.4 phosphate buffer; format: physicochemical; summary of the method: as §1
[7] = The half life period by intravenous administration in dog; format: ADME, organism-based, Canis lupus familiaris; conditions: in vivo; summary of the method: as §4
[8] = The plasma clearance in rat.; format: ADME, organism-based; conditions: read-out: CI
Summary of the method: (§6)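 Cannulated rats (carotid artery; jugular vein for iv group) dosed 2 mg/kg iv (saline or 30% propylene glycol/saline) or 10 mg/kg po (0.1% methocel suspension). Blood sampled 1-360 min (iv) or 15-360 min (po), centrifuged, plasma extracted with acetonitrile and quantified by thrombin enzyme activity assay.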

Canis familiaris [9] = test: AUC (Area under curve) was determined after peroral administration at a dose 5 mg/kg in dog; format: ADME, organism-based, Canis lupus familiaris, Plasma; parameters: dose 5 mg/kg, route oral; conditions: in vivo, po; summary of the method: as §4
Rattus norvegicus [10] = test: Concentration required to double the activated partial thromboplastin time (2X APTT) in FeCl3 induced thrombosis in rat carotid artery at 6 micro g/kg/min dose by intravenous administration.; format: functional; summary of the method: as §3
[11] = The half life period by peroral administration in dog; format: ADME, organism-based, Canis lupus familiaris; conditions: in vivo, po; summary of the method: as §4
Rattus norvegicus [12] = species: Rattus norvegicus; test: as §2; format: functional; summary of the method: as §3
[13] = Bioavailability in dog; format: ADME, organism-based, Canis lupus familiaris; conditions: in vivo; summary of the method: as §4
[14] = The half life period in rat.; format: ADME, organism-based; conditions: in vivo; summary of the method: as §6
[15] = as §5; format: physicochemical; summary of the method: as §1; remark: listed apart in the source
Rattus norvegicus [16] = test: AUC (Area under curve) was determined after intravenous administration at a dose 2 mg/kg in rat.; format: ADME, organism-based, Plasma; parameters: dose 2 mg/kg, route intravenous; conditions: in vivo
[17] = Bioavailability in rat; format: ADME, organism-based; conditions: in vivo; summary of the method: as §6
Canis familiaris [18] = test: AUC (Area under curve) was determined after intravenous administration at a dose 1 mg/kg in dog; format: ADME, organism-based, Canis lupus familiaris, Plasma; parameters: dose 1 mg/kg, route intravenous; conditions: in vivo; summary of the method: as §4
[19] = The fraction of free compound available in plasma of rat; format: ADME, cell-free; conditions: read-out: Funbound_plasma
Coagulation factor X = Coagulation factor X (Homo sapiens, UniProt P00742); test: Inhibitory activity against human serine protease Coagulation factor X (1.7*10e6*)
Coagulation factor X, sequence (P00742 41-179 limits assumed): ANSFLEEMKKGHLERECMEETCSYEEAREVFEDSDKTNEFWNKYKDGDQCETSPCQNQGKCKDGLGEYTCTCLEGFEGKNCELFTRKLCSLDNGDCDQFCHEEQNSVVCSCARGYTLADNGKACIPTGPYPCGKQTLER
Coagulation factor X, sequence (P00742 235-488 limits assumed): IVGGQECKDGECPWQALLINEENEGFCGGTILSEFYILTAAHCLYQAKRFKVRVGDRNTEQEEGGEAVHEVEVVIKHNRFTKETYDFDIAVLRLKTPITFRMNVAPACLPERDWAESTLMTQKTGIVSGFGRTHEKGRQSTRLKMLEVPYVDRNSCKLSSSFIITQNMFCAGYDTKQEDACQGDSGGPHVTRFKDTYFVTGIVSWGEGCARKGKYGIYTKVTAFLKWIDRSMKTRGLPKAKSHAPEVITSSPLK

Plasma kallikrein = Plasma kallikrein (Homo sapiens, UniProt P03952); test: Inhibitory activity against human serine protease (plasma Kallikrein) (89000*)
Plasma kallikrein, sequence (P03952 20-390 limits assumed): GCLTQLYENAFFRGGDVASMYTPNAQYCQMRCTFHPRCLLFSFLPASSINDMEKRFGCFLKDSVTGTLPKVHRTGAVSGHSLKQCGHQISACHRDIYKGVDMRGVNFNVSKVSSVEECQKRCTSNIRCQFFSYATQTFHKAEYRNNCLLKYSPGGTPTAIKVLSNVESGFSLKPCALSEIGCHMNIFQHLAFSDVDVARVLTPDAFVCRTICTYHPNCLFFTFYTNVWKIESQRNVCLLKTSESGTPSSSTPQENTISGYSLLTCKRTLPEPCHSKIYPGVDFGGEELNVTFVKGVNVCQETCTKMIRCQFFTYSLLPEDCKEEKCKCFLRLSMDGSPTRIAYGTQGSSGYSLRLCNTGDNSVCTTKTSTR
Plasma kallikrein, sequence (P03952 391-638 limits assumed): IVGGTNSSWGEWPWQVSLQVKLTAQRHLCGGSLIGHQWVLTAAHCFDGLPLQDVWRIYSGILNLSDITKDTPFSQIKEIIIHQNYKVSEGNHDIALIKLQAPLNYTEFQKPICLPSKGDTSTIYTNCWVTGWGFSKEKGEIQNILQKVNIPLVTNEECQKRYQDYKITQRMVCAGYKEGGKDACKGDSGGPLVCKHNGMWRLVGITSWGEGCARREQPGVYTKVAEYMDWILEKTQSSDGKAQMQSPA

Plasminogen = Plasminogen (Homo sapiens, UniProt P00747); test: Inhibitory activity against human serine protease (plasmin) (3.0*10e6)
Plasminogen, sequence (P00747 97-580 limits assumed): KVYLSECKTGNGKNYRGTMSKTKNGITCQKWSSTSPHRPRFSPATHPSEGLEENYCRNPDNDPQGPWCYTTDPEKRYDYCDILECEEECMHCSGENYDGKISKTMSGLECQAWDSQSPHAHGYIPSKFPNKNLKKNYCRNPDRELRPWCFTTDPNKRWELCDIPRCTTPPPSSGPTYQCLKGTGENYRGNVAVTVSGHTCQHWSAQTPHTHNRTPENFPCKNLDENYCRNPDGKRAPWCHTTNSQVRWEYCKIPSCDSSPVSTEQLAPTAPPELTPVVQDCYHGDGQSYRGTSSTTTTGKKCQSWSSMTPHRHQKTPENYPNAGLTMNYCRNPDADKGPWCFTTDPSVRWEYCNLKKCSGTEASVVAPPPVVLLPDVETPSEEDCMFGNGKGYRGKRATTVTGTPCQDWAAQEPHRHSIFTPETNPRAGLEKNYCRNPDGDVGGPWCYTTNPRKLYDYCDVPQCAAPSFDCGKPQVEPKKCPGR
Plasminogen, sequence (P00747 581-810 limits assumed): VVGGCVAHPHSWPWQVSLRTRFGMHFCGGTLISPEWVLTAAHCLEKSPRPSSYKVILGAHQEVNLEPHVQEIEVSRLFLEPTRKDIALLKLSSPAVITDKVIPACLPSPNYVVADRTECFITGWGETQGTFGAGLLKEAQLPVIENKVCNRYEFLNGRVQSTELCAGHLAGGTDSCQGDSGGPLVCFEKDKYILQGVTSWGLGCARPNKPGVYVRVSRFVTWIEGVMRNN

Serine protease 1 [20] = biological target: T1, Serine protease 1; test: Inhibitory activity against human serine protease (Trypsin)(2143*)
[21] = The fraction of free compound available in plasma of human; format: ADME, cell-free; conditions: read-out: Funbound_plasma
[22] = biological target: Tissue-type plasminogen activator (Homo sapiens, UniProt P00750); test: Inhibitory activity against human serine protease (TPA) (2.5*10e6*)
Tissue-type plasminogen activator, sequence (P00750 whole entry): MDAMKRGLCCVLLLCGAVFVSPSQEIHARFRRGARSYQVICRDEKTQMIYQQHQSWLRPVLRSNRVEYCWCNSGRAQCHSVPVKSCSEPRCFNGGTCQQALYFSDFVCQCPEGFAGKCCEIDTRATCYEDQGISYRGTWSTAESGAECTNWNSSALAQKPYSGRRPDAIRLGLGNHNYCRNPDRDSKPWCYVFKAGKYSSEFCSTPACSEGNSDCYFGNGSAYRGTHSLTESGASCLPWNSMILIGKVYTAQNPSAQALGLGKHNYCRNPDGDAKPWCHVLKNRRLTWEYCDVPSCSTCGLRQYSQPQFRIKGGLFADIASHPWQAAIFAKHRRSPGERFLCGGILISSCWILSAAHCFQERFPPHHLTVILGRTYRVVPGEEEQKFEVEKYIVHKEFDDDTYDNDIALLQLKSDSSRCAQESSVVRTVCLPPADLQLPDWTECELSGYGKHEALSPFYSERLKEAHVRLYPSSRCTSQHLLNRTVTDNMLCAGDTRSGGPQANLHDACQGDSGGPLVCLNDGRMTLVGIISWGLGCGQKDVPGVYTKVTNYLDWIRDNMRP

T1 sequence (P07477 whole entry): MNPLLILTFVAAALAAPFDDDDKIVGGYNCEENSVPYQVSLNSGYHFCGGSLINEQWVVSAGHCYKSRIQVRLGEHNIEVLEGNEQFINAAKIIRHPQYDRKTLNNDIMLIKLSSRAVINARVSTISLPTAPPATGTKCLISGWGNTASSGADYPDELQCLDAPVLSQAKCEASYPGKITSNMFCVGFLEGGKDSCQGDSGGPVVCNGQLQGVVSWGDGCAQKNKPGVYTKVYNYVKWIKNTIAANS

SMILES | Ki (Prothrombin) [nM] | AUC (Rattus norvegicus [5]) [µM·h] | clearance [8] [mL/min/kg] | No. of occlusions (Rattus norvegicus [12]) | half-life [14] [h] | logD [15] | AUC (Rattus norvegicus [16]) [µM·h] | bioavailability [17] [%] | fraction unbound [19] | further results
NC1CCC(CNC(=O)[C@@H]2CCCN2C(=O)[C@@H](N)C(C2CCCCC2)C2CCCCC2)CC1 (some centres not stated) | 440 |  |  |  |  |  |  |  |  | 
NC1CCC(CNC(=O)[C@@H]2CCCN2C(=O)[C@H](N)C(c2ccccc2)c2ccccc2)CC1 (some centres not stated) |  |  |  |  |  |  |  |  |  | logP [1]: -0.539; Ki (Serine protease 1 [2]): 94 nM
CC(C)(C)OC(=O)N[C@H](C(=O)N1CCC[C@H]1C(=O)NCC1CCC(N)CC1)C(C1CCCCC1)C1CCCCC1 (some centres not stated) | 3000 |  |  |  |  |  |  |  |  | 
CC1CNc2c(cccc2S(=O)(=O)N[C@@H](CCCNC(=N)N)C(=O)N2CCC(C)C[C@@H]2C(=O)O)C1 (single isomer, unassigned) [ARGATROBAN] |  |  |  |  |  |  |  |  |  | No. of occlusions [3]: 0
CC(C)(C)OC(=O)N[C@@H](C(=O)N1CCC[C@H]1C(=O)NCC1CCC(N)CC1)C(C1CCCCC1)C1CCCCC1 (some centres not stated) | 0.1 | 6.86 | 17.9 | 4 | 4.15 | > 3.09 | 3.34 | 41 | < 0.01 | clearance [4]: 6.06 mL/min/kg; logD [6]: > 3.09; half-life [7]: 3.27 h; AUC (Canis familiaris [9]): 45.3 µM·h; Concentration (Rattus norvegicus [10]): 2.7 µM; half-life [11]: 7.13 h; bioavailability [13]: 90%; AUC (Canis familiaris [18]): 90 µM·h
NC1CCC(CNC(=O)[C@@H]2CCCN2C(=O)[C@H](N)C(C2CCCCC2)C2CCCCC2)CC1 (some centres not stated) | 0.056 | 0.36 | 6 | 1 | 0.2 | 0.794 | 3.3 | 2 | 0.06 | Ki (Coagulation factor X): 95000 nM; Ki (Plasma kallikrein): 5000 nM; Ki (Plasminogen): 165000 nM; Ki (Serine protease 1 [20]): 120 nM; fraction unbound [21]: 0.02; Ki [22]: 137000 nM

— ChEMBL document CHEMBL1130205, “Potent noncovalent thrombin inhibitors that utilize the unique amino acid D-dicyclohexylalanine in the P3 position. Implications on oral bioavailability and antithrombotic efficacy” (J Med Chem, 1997)
